Screening data from PubChem BioAssay.
The list is not random: actives were taken first. Their share in the collection is about 1.8%.
NOD2-RIPK2 inh: blocks binding of human NOD2 to RIPK2. O43353. CHO BLA complementation NOD2-RIPK2, CCF4 ratio. inhibition, % at 4.98 µM. actives 0.38% (n = 360,000). AID 624267; in the data active means inhibition above about 21%
MC4R antagonist: human MC4R antagonism in cAMP assay; inhibition, % at 6.5 µM; actives 0.48% (n = 360,000); P32245; MC4R-expressing cells, MTII-stimulated cAMP, LANCE TR-FRET;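 active means inhibition above its plate's cutoff, the mean of tested wells on that plate plus 3 SD, cut at about 29% in these data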
Target sequence (P32245 whole entry, looked up): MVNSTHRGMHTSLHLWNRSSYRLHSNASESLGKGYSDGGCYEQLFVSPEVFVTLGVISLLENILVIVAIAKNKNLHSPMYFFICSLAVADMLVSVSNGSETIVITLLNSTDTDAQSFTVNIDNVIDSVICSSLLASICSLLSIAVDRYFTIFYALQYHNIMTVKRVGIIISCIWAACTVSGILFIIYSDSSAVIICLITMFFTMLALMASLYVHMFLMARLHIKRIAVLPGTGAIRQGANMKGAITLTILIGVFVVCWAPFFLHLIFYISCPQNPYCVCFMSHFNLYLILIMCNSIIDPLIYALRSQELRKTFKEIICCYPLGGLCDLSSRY
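material = U2OS cells stably expressing human melanocortin 4 receptor (MC4R) | also added = Melanotan II challenge | dosing = single nominal compound dose of 6.5 µM | detection = TR-FRET with Eu-cAMP and labeled anti-cAMP, 671 nm | replication = singlicate | timing = compound 30 min, challenge 1 h, detection 1 h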
TLR4-MyD88 BLA: TLR4-MyD88 interaction inhibition in cells; HeLa CL3-4 TLR4/MyD88 BLA complementation, FRET ratio; inhibition, % at 8.4 µM; actives 0.18% (n = 200,000); in the data active means inhibition above about 25%
MC4R ag barr: activates human MC4R beta-arrestin recruitment | U2OS MC4R beta-arrestin complementation, luminescence; percent of melanotan II response, DMSO zero | activation, % at 8.9 µM | actives 0.98% (n = 360,000);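 active means activation above a per-plate cutoff, the mean activation of sample wells on that plate plus 3 SD, cut at about 8% in these data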
TLR9-MyD88 block: TLR9-MyD88 interaction inhibition; inhibition, % at 4.98 µM; Q9NR96+Q99836; actives 0.21% (n = 340,000); AID 504734; CHO BLA complementation TLR9-MyD88, CCF4 FRET ratio;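 active means inhibition above the mean over all tested compounds plus 3 SD, cut at about 21% in these data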
Large screens that a line does not name were inactive.

CC(=O)OCCN(C)c1cc(SC(C)C)c2nonc2c1[N+](=O)[O-]	none
COc1ccc(-c2nc(CSCC(=O)NCCCN3CCCC3=O)c(C)o2)cc1OC	none (no result: TLR4-MyD88 BLA)
O=C(COc1ccc(F)cc1Cl)Nc1cccc(S(=O)(=O)N2CCCC2)c1	none (no result: TLR4-MyD88 BLA)
COc1ccc(Cl)cc1NC(=O)Cn1nnc(C(=O)NCc2ccc3c(c2)OCO3)c1N	MC4R ag barr 8.6 (no result: TLR4-MyD88 BLA)
c1ccc(CCNc2ccnc3cc4ccccc4cc23)cc1	MC4R ag barr 16.9
CC(=O)Nc1cccc(NC(=O)CSc2ccc(C(F)(F)F)cc2[N+](=O)[O-])c1	none
O=C(COC(=O)Cc1cccc(C(F)(F)F)c1)NC(=O)NC1CCCC1	MC4R ag barr 8.3 (no result: TLR4-MyD88 BLA)
CCc1nc2ccccc2n1CC(O)COCC1CC=CCC1 (centres undefined)	none
O=c1c(Cl)c(N2CCN(c3ccccc3)CC2)cnn1C12CC3CC(CC(C3)C1)C2	none
CN(C)C(=O)NC1c2ccccc2-c2ccccc21	none (no result: TLR4-MyD88 BLA)
O=C(COC(=O)/C=C/c1ccccc1[N+](=O)[O-])Nc1ccc(OCc2ccccc2)cc1	MC4R ag barr 9.2
COc1ccc(C2NN=C(c3ccc(C)cc3)S2)cc1 (centres undefined)	none (no result: TLR4-MyD88 BLA)
O=C(/C=C/c1ccccc1)NC(=S)Nc1ccc(N2CCOCC2)cc1	MC4R ag barr 14.0
CC(C)c1ccc(S(=O)(=O)/N=C2/C=C(Sc3ncn[nH]3)C(=O)c3ccccc32)cc1	MC4R antagonist 29.4
O=C(c1cc(-c2ccco2)nn1-c1cccc(Cl)c1)N1CCCCC1	MC4R antagonist 31.4
O=C(CNc1ccc2ccccc2c1)N/N=C/c1ccc([N+](=O)[O-])o1	MC4R ag barr 11.3
CC(C)Nc1ccc(Nc2ccnc3cc4ccccc4cc23)cc1	MC4R ag barr 8.5 (no result: TLR4-MyD88 BLA)
CCSc1ncnc2c1oc1ccccc12	none
FC(F)(F)c1cccc(Sc2cc(C(F)(F)F)nc(-c3ccccn3)n2)c1	MC4R ag barr 9.1
COCCNC(=O)CN(C(=O)CCC(=O)Nc1ccccn1)c1ccccc1OC	none (no result: TLR4-MyD88 BLA)
CCOC(=O)c1c(-c2ccccc2)csc1NC(=O)CSc1ccccc1	none
O=C(Nc1cccnc1Cl)c1cc(-c2cccc(O)c2)on1	MC4R ag barr 12.3 (no result: TLR4-MyD88 BLA)
CCOC(=O)C1=C(Cc2ccc(Cl)cc2)C(=O)c2ccccc2C1=O	NOD2-RIPK2 inh 29.0
COc1ccc(-c2nc(NC(=O)c3ccc(OCC(=O)Nc4ccc(F)cc4)c(OC)c3)sc2C)cc1	MC4R ag barr 44.6
O=C(Nc1nccs1)c1nc[nH]c1C(=O)NCc1ccccc1	none (no result: TLR4-MyD88 BLA)
CCOC(=O)Cn1c(=O)oc2cc(S(=O)(=O)N3CCCc4ccccc43)ccc21	MC4R antagonist 29.6
CC(=O)NC(c1cccc(F)c1)c1nc(-c2cccc(C(C)C)c2)cs1 (centres undefined)	none (no result: TLR4-MyD88 BLA, TLR9-MyD88 block)
COc1ccc(N2C(=O)C(Cl)=C(Nc3ccc(OC)cc3OC)C2=O)cc1	MC4R ag barr 12.7
O=C(c1cc2ccccc2o1)N1CCN(S(=O)(=O)c2ccc(F)c(F)c2F)CC1	MC4R ag barr 8.2 (no result: TLR4-MyD88 BLA)
O=C(ON=C1CCN(c2ccc([N+](=O)[O-])cc2)CC1)c1ccccc1	none
CC(C)(C)C1CCc2sc(C(=O)NNC(=O)CCl)cc2C1 (centres undefined)	MC4R ag barr 18.6
O=C(O)c1ccc(-c2nc(-c3ccc(Cl)c(Cl)c3)cs2)cc1	MC4R antagonist 31.2
Cc1ccccc1NC(=O)Cc1nc(COC(=O)c2ccc(Cl)nc2)cs1	none (no result: TLR4-MyD88 BLA)
Cc1cccc(NCC(=O)N/N=C/c2ccc(Br)cc2)c1	MC4R ag barr 8.4
O=c1ccc2ccc(O)cc2o1	none (no result: TLR4-MyD88 BLA)
O=C(NC1CCCCC1)c1nn2c(C(F)(F)F)cc(-c3ccco3)nc2c1Br	none
N=C(N)SCc1cn(-c2ccccc2)nc1-c1ccc(Br)cc1	MC4R ag barr 16.6
CCCCN(C1CCS(=O)(=O)C1)S(=O)(=O)c1ccc(OC)cc1 (centres undefined)	none (no result: TLR4-MyD88 BLA)
C#CCOCCOCCOCCNc1nc(N2CCN(C(=O)CCCCCCCCCCNC(=O)[C@H](CO)n3cc(CCCSC)nn3)CC2)nc(N2CCN(C(=O)CCCCCCCCCCNC(=O)[C@H](CCCN=C(N)N)n3cc(C[C@@H](C)CC)nn3)CC2)n1	NOD2-RIPK2 inh 20.9, MC4R antagonist 53.0 (no result: TLR4-MyD88 BLA)
O=C(Nc1cccc(-c2cnc3ccccc3n2)c1)c1cccc(NC(=O)c2ccco2)c1	MC4R ag barr 34.7
CCOc1ccc2oc(C(=O)Nc3ccc(N4CCOCC4)cc3)c(C)c2c1	MC4R ag barr 9.3
O=C(Nc1ccccc1)c1ccc(-c2ccccc2Cl)o1	MC4R ag barr 8.5
CC(=O)c1cccc(NS(=O)(=O)c2ccc(N/C=C/C(=O)c3ccc(F)cc3)cc2)c1	none
Cc1ccc(-n2nc3ccc(NC(=O)c4cccc([N+](=O)[O-])c4C)cc3n2)cc1	MC4R ag barr 8.9
Cc1ccc(NC(=S)N/N=C/c2c(C)nn(-c3ccccc3)c2N2CCCC2)cc1	MC4R ag barr 8.6
Nc1c(C(=O)NCc2ccc3c(c2)OCO3)nnn1CC(=O)Nc1ccc(Br)cc1	MC4R ag barr 14.8 (no result: TLR4-MyD88 BLA)
Cc1cc(C)cc(-n2nnnc2SCC(=O)Nc2nc(-c3ccc(F)cc3)cs2)c1	MC4R ag barr 30.0
CCOc1ccc2nc(SCC(=O)c3ccc(O)cc3O)sc2c1	MC4R ag barr 8.5 (no result: TLR4-MyD88 BLA)
N=C1/C(=C/c2cccn2Cc2ccc(Cl)cc2)C(=O)N=C2SC=CN12	MC4R ag barr 9.4
COc1ccc(NC(=O)c2ccccc2NC(=O)CSc2ccc(Cl)cc2)cc1	none
C#CCOCCOCCOCCNc1nc(N2CCN(C(=O)CCCCCCCCCCNC(=O)Cn3cc(C[C@@H](C)O)nn3)CC2)nc(N2CCN(C(=O)CCCCCCCCCCNC(=O)[C@H](CCCN=C(N)N)n3cc(C[C@@H](C)CC)nn3)CC2)n1	NOD2-RIPK2 inh 24.2, MC4R antagonist 42.2 (no result: TLR4-MyD88 BLA)
O=C1Nc2ccccc2-c2nnnn2C1N1CCC(Cc2ccccc2)CC1 (centres undefined)	none (no result: MC4R antagonist, TLR4-MyD88 BLA, MC4R ag barr, TLR9-MyD88 block)
CCN(CC)c1ccc2c(C)c(Cl)c(=O)oc2c1	none
CC1=C(C(=O)Nc2ccccc2)C(c2ccc(C)cc2)N=C(Nc2nc3ccccc3o2)N1 (centres undefined)	MC4R ag barr 9.9
CC(=O)c1nn(-c2cccc(Br)c2)cc1C(=O)c1ccc2ccccc2c1	none
CCn1c2ccccc2c2cc(/C=N/NC(=O)c3cc(O)cc(O)c3)ccc21	none
CCOc1ccccc1CNC(=O)c1c([N+](=O)[O-])c(C)nn1C	none
CCCCNC(=O)C1(C)CCCCN1C(=O)c1ccc2ccccc2n1 (centres undefined)	none (no result: TLR4-MyD88 BLA, TLR9-MyD88 block)
COc1ccc(S(=O)(=O)Cc2ccc(C(=O)NCc3ccccc3)o2)cc1	none (no result: TLR4-MyD88 BLA)
